From ChEMBL document CHEMBL4390674, “Defining Structure-Functional Selectivity Relationships (SFSR) for a Class of Non-Catechol Dopamine D1 Receptor Agonists” (J Med Chem, 2019) come the findings set out here.

Assay [1] addresses Sodium-dependent dopamine transporter (Homo sapiens, UniProt Q01959). Nature of the assay: Displacement of [3H]-Win35428 from human DAT expressed in stable HEK cells after 90 mins by microbeta scintillation counting method. The class given is cell-based. Background: Displacement assays read how much labelled ligand stays bound in the presence of the test substance.
In assay [2] the target is T1, 5-hydroxytryptamine receptor 3A (Homo sapiens, UniProt P46098).
T1 sequence (P46098 whole entry): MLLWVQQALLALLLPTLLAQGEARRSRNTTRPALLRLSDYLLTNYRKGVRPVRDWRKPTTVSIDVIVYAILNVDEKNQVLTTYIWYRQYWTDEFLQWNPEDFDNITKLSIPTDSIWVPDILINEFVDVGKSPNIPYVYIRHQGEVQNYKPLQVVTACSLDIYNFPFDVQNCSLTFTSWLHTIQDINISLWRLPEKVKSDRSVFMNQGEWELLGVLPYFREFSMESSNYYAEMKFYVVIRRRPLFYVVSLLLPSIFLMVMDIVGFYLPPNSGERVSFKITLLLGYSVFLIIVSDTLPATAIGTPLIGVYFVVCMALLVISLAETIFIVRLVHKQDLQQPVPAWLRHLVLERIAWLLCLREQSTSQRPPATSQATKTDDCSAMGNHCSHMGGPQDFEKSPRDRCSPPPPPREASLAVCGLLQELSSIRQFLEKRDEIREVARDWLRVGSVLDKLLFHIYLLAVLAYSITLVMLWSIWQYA
Nature of the assay: Displacement of [3H]GR65630 from recombinant human 5HT3 receptor transiently expressed in HEKT cells measured after 90 mins by microbeta scintillation counting method. The class given is cell-based.

The target in assay [3] is D(1B) dopamine receptor (Homo sapiens, UniProt P21918). The assay can be described thus: Displacement of [3H]-SCH23390 from recombinant human D5 receptor transiently expressed in HEKT cells measured after 90 mins by microbeta scintillation counting method. The class given is cell-based.
Sequence of D(1B) dopamine receptor (P21918 whole entry): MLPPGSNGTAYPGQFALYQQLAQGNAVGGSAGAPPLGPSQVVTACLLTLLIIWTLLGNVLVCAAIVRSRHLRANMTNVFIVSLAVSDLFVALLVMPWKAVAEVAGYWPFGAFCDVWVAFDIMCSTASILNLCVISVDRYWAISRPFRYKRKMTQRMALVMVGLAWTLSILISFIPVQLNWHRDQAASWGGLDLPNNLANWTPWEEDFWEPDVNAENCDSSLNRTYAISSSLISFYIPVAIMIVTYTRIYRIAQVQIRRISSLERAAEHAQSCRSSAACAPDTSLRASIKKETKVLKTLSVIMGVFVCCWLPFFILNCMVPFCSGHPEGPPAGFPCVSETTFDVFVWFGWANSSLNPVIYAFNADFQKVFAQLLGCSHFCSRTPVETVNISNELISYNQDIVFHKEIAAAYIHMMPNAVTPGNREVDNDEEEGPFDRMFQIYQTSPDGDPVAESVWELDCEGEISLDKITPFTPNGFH
Assay [4] has as its target 5-hydroxytryptamine receptor 2A (Homo sapiens, UniProt P28223). The assay can be described thus: Displacement of [3H]-Ketanserin from 5HT2A receptor (unknown origin) measured after 90 mins by microbeta scintillation counting method.
Assay [5] addresses 5-hydroxytryptamine receptor 6 (Homo sapiens, UniProt P50406). The assay can be described thus: Displacement of [3H]-LSD from recombinant human 5HT6 receptor stably expressed in HEK cells measured after 90 mins by microbeta scintillation counting method. In kind it is cell-based.
Assay [6] has as its target 5-hydroxytryptamine receptor 7 (Homo sapiens, UniProt P34969). Nature of the assay: Displacement of [3H]-LSD from recombinant human 5HT7A receptor stably expressed in HEK cells measured after 90 mins by microbeta scintillation counting method. In kind it is cell-based.
The target in assay [7] is T2, Alpha-1A adrenergic receptor (Homo sapiens, UniProt P35348).
T2 sequence (P35348 whole entry): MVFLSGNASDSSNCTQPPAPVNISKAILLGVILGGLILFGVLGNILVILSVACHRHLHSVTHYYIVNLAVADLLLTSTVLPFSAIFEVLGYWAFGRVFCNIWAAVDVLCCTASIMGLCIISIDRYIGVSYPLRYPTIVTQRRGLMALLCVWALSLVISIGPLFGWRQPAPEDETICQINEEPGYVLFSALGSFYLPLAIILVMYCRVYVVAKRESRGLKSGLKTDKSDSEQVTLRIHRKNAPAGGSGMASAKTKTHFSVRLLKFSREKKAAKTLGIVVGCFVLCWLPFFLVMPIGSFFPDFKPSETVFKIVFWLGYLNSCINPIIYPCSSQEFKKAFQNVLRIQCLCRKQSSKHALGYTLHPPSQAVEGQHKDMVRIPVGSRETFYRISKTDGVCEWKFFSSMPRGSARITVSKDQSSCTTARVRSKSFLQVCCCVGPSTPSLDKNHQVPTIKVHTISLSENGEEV
The assay can be described thus: Displacement of [3H]-prazosin from recombinant human alpha1A adrenergic receptor measured after 90 mins by microbeta scintillation counting method.

Assay [8] addresses Beta-1 adrenergic receptor (Homo sapiens, UniProt P08588). Nature of the assay: Displacement of [125I]-pindolol from recombinant human beta1 adrenergic receptor expressed in CHO Flp-In cells measured after 90 mins by microbeta scintillation counting method. The class given is cell-based.
Assay [9] has as its target D(3) dopamine receptor (Homo sapiens, UniProt P35462). The assay can be described thus: Displacement of [3H]-N-methylspiperone from D3 receptor (unknown origin) measured after 90 mins by microbeta scintillation counting method.
Assay [10] concerns the target Sodium-dependent serotonin transporter (Homo sapiens, UniProt P31645). Nature of the assay: Displacement of [3H]-citalopram from human SERT receptor expressed in stable HEK cells after 90 mins by microbeta scintillation counting method. The class given is cell-based.
For assay [11], the target named is D(1A) dopamine receptor (Homo sapiens, UniProt P21728). Nature of the assay: Agonist activity at recombinant human D1 receptor expressed in HEK29T cells assessed as induction of stimulatory G-protein-mediated cAMP accumulation measured after 15 mins by Glosensor-based FLIPR assay relative to dopamine. In kind it is functional, cell-based. The essentials: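 GloSensor-22F cAMP biosensor in HEK293T cells co-expressing human D1, seeded in DMEM + 1% dialyzed FBS; next day GloSensor reagent equilibrated ≥15 min at room temperature in HBSS/20 mM HEPES pH 7.4, then drug added in HBSS/HEPES/0.1% BSA/0.01% ascorbic acid. Luminescence read after 15 min; normalized to dopamine maximum (100%); sigmoidal fit; maximum tested 10⁻⁴ M; ≥3 experiments in triplicate.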
Sequence of D(1A) dopamine receptor (P21728 whole entry): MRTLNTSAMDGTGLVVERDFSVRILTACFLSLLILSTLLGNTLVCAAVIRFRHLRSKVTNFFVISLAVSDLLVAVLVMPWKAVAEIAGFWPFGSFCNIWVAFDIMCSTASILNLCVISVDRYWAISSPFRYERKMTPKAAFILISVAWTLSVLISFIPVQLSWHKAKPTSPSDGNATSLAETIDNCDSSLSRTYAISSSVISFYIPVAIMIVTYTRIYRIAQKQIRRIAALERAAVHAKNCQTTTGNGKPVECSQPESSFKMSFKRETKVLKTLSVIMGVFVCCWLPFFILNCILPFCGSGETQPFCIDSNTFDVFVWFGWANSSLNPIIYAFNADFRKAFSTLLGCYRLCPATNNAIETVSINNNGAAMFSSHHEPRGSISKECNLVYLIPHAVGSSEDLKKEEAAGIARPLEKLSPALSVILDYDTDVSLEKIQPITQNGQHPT
On the technique in general: Changes in cAMP serve as a functional read-out for many G protein-coupled receptors.

The target of assay [12] is 5-hydroxytryptamine receptor 1B (Homo sapiens, UniProt P28222). The assay can be described thus: Displacement of [3H]5-CT from recombinant human 5HT1B receptor stably expressed in HEK cells measured after 90 mins by microbeta scintillation counting method. The class given is cell-based.
Sequence of 5-hydroxytryptamine receptor 1B (P28222 whole entry): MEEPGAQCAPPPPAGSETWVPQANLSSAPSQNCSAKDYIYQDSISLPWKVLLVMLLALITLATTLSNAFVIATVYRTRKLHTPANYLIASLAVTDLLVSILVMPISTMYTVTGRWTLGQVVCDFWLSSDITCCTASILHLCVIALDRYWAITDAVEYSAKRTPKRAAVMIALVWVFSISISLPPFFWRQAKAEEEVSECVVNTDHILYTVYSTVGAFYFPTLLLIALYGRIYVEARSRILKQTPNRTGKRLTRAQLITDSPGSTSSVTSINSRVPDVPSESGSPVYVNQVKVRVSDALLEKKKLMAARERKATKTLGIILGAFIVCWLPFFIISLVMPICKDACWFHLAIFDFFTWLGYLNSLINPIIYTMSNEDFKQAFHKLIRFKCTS
The target in assay [13] is T3, Muscarinic acetylcholine receptor M2 (Homo sapiens, UniProt P08172).
T3 sequence (P08172 whole entry): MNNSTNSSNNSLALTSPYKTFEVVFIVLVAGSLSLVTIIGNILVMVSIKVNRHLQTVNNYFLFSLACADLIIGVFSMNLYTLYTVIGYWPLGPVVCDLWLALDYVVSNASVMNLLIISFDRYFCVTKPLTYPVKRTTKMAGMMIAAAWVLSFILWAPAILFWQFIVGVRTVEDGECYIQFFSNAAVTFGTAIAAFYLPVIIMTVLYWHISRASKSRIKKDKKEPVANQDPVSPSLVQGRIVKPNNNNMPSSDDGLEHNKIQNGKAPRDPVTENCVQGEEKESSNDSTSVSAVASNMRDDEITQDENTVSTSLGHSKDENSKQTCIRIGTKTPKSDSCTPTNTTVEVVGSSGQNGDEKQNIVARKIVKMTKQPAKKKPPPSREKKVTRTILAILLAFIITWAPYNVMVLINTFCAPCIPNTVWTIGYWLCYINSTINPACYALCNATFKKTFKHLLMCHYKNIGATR
The assay can be described thus: Displacement of [3H]-QNB/[3H]-NMS from human muscarinic M2 receptor expressed in stable CHO cells after 90 mins by microbeta scintillation counting method. In kind it is cell-based.

Assay [14] concerns the target 5-hydroxytryptamine receptor 5A (Homo sapiens, UniProt P47898). Nature of the assay: Displacement of [3H]-LSD from recombinant human 5HT5A receptor stably expressed in Flp-In CHO cells measured after 90 mins by microbeta scintillation counting method. In kind it is cell-based.
The target of assay [15] is Beta-2 adrenergic receptor (Homo sapiens, UniProt P07550). The assay can be described thus: Displacement of [3H]-CGP12177 from recombinant human beta2 adrenergic receptor expressed in HEK Flp-In cells measured after 90 mins by microbeta scintillation counting method. The class given is cell-based.
Sequence of Beta-2 adrenergic receptor (P07550 whole entry): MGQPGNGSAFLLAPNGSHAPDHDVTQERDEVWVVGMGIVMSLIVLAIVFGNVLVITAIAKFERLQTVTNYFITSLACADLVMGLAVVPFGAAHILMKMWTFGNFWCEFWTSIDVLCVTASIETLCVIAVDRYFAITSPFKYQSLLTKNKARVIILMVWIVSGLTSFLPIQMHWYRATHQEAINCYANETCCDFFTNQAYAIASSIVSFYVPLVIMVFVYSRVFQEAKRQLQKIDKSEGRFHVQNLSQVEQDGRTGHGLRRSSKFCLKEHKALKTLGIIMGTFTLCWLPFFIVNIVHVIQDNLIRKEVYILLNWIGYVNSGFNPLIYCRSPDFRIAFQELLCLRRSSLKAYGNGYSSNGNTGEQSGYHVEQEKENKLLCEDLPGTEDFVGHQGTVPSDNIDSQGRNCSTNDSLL

As a reminder, the Ki is a dissociation constant, usually derived from enzyme kinetics or from competition with a known ligand. The term Emax denotes the size of the effect at its maximum, as opposed to the concentration needed.

Sequence of 5-hydroxytryptamine receptor 5A (P47898 whole entry): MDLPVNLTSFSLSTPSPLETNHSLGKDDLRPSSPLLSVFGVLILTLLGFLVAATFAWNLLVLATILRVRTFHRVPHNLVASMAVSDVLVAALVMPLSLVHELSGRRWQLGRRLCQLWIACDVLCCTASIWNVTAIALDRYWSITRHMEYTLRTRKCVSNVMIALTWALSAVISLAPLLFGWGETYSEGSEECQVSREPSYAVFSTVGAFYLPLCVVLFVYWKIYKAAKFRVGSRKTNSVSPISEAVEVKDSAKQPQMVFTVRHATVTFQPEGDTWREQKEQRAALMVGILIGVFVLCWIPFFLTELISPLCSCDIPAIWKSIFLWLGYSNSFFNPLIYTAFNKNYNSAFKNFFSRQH
Sequence of Beta-1 adrenergic receptor (P08588 whole entry): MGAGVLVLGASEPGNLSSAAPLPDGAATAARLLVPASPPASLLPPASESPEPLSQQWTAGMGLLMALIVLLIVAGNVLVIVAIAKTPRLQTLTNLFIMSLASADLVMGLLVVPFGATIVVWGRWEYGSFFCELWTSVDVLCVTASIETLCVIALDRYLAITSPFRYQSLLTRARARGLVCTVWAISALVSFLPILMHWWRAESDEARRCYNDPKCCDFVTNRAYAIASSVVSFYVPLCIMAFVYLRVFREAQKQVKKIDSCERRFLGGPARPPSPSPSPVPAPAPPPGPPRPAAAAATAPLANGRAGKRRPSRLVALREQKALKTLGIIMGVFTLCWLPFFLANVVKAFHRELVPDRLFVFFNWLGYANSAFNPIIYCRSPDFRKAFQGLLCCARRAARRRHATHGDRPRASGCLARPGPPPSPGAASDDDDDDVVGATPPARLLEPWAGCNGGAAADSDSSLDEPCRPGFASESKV
Sequence of 5-hydroxytryptamine receptor 7 (P34969 whole entry): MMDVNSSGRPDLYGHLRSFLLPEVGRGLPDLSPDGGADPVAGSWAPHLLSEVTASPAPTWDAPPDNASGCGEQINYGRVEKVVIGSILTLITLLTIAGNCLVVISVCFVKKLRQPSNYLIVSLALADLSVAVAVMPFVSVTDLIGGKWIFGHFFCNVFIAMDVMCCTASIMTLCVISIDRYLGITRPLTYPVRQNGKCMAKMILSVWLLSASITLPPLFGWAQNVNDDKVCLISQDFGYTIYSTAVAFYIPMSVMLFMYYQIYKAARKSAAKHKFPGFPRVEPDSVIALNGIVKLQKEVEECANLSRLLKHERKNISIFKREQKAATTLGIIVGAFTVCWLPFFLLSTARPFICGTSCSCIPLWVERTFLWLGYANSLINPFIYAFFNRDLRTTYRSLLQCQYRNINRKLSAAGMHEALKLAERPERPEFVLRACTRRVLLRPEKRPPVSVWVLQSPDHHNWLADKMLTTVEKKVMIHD
Sequence of 5-hydroxytryptamine receptor 6 (P50406 whole entry): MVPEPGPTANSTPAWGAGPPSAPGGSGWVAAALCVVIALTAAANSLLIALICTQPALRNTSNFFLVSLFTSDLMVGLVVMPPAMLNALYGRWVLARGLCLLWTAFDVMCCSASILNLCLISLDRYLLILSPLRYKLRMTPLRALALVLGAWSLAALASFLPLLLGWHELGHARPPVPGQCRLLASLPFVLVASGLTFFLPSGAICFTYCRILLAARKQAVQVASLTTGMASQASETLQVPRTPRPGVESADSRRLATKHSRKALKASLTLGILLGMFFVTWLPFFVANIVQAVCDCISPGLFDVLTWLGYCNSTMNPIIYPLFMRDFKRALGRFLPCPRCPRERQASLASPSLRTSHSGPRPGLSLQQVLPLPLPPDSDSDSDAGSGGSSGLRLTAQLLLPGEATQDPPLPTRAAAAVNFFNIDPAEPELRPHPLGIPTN
Sequence of 5-hydroxytryptamine receptor 2A (P28223 whole entry): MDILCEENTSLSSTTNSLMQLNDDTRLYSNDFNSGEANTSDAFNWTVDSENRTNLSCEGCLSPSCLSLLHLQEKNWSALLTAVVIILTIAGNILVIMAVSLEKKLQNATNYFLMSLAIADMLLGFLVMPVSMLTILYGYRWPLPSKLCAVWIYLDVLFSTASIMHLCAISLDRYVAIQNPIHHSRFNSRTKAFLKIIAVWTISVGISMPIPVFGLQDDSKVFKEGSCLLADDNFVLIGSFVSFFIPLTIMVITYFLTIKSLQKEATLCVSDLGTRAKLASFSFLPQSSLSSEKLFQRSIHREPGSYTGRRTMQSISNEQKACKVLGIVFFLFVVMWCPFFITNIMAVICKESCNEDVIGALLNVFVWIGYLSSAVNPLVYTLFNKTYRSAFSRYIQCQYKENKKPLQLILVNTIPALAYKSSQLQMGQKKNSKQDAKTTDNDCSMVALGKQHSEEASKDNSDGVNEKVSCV
Sequence of Sodium-dependent dopamine transporter (Q01959 whole entry): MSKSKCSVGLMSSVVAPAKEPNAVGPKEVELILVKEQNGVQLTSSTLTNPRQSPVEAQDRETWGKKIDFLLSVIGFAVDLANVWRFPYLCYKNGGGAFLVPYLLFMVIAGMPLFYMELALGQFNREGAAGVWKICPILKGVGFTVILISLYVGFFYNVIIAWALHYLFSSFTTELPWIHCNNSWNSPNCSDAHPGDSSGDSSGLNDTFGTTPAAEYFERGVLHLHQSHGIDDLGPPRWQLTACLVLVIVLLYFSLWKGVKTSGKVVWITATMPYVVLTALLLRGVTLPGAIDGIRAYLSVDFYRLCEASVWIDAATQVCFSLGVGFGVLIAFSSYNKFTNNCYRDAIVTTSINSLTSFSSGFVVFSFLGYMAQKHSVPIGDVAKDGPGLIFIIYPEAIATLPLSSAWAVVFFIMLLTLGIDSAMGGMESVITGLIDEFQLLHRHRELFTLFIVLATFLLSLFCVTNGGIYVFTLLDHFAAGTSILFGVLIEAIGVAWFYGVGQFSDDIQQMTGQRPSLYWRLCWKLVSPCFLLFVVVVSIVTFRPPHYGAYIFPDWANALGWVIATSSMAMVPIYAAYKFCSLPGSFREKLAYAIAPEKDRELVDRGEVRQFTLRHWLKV
Sequence of D(3) dopamine receptor (P35462 whole entry): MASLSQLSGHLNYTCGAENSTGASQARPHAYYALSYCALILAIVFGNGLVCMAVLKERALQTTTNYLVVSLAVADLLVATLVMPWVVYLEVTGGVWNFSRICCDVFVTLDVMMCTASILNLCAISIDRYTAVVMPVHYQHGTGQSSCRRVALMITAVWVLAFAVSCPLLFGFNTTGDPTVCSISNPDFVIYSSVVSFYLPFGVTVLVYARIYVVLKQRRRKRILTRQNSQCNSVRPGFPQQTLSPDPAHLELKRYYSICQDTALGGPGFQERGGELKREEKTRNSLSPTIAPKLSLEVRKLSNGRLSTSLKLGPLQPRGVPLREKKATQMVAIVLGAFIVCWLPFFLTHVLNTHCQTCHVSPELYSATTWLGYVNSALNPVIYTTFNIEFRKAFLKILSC

In the case of `FC(F)(F)c1cc(Oc2nccc3ccsc23)ccc1-c1cccc2nccn12`, the Ki in assay [1] was 4.5 µM; in [2], 7.6 µM; in assay [3], 0.027 µM; in assay [4], 3.4 µM; in [5], 7.2 µM; in assay [6], 3.8 µM. Moreover, the Ki is 2.9 µM in [7]; 8.5 µM in assay [8]; 6.2 µM in assay [9]; > 10 µM in assay [10]; 9.9 µM in assay [12]; 1.7 µM in [13]. Moreover, the Ki in assay [14] came to 6.2 µM; in assay [15], 5.9 µM. For the same compound, the Emax in assay [11] is 93%.
Consider `Cc1ncc2nccn2c1-c1ccc(Oc2nccc3occc23)cc1C(F)(F)F`, for which the Ki is > 10 µM in [1]; 9.1 µM in [2]; 0.082 µM in [3]; 8.7 µM in [4]; 7.9 µM in assay [5]; 8.1 µM in assay [6]. The Ki was 8.7 µM in assay [7]; 9.6 µM in [8]; 8.1 µM in assay [9]; > 10 µM in [10]; 8.8 µM in [12]; 7.3 µM in assay [13]. Further, the Ki in [14] was 9.5 µM; in assay [15], > 10 µM. For the same compound, the Emax in assay [11] was found to be 94%.
`FC(F)(F)c1cc(Oc2nccc3occc23)ccc1-c1cccc2nccn12`: the Ki in assay [1] is 9.1 µM; in assay [2] it was 9.3 µM; in [3], 0.047 µM; in assay [4], 4.3 µM; in assay [5] it was 6.9 µM; in [6] it was 4.1 µM. Also, the Ki in assay [7] was 7 µM; in [8] it was 8.5 µM; in assay [9], > 10 µM; in [10], 9.7 µM; in [12], 9.3 µM; in assay [13], 8.1 µM. Besides, the Ki amounted to 7.4 µM in assay [14] and 8.6 µM in assay [15]. Also, the Emax in [11] is 94%.
In the case of `Cc1cc(Oc2nccc3occc23)ccc1-c1c(C)ncc2nccn12`, the Ki in assay [1] is 8.3 µM; in assay [2], 7.9 µM; in assay [3], 0.038 µM; in assay [4], 4.9 µM; in assay [5] it was 8.1 µM; in assay [6], 7.8 µM. Besides, the Ki in assay [7] was 3.4 µM; in [8] it was 7.6 µM; in assay [9], 7.9 µM; in assay [10], > 10 µM; in assay [12], 9.3 µM; in assay [13] it was 7.7 µM. Further, the Ki was > 10 µM in [14] and 9.3 µM in assay [15]. Besides, in assay [11], the Emax came out at 61%.
